Columns and labels:
Carbonic anhydrase 9 = Carbonic anhydrase 9 (Homo sapiens, UniProt Q16790); experiment: Inhibition of human CA9 assessed as inhibition constant
Outline: (§1)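 Esterase activity of the hCA isoform was followed spectrophotometrically by Verpoorte's method, as the rise in absorbance at 348 nm with p-nitrophenyl acetate as substrate. Increasing inhibitor concentrations were incubated with the substrate, from 1 mg mL−1 DMSO stocks, to derive KI. Results are means of triplicate assays ± SEM.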

Carbonic anhydrase 12 = Carbonic anhydrase 12 (Homo sapiens, UniProt O43570); experiment: Inhibition of human CA12 assessed as inhibition constant; outline: as §1
Chain of Carbonic anhydrase 12 (O43570 whole entry): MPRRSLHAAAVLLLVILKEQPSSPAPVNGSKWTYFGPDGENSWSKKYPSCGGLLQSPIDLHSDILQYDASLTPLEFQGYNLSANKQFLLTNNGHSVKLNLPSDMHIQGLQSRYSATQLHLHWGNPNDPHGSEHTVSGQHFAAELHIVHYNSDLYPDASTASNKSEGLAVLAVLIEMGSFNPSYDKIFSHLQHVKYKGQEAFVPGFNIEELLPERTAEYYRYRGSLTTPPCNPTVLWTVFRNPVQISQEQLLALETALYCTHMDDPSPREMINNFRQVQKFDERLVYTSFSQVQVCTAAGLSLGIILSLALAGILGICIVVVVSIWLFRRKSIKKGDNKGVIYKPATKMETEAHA

A549 = experiment: Cytotoxicity against human A549 cells assessed as cell viability measured after 48 hrs by MTT assay; conditions: A549, 48 h
Hep 3B2 = experiment: Cytotoxicity against human Hep3B cells assessed as cell viability measured after 48 hrs by MTT assay
L929 = experiment: Cytotoxicity against mouse L929 cells assessed as cell viability measured after 48 hrs by MTT assay; conditions: L929, 48 h

Row | Structure (SMILES) | Ki (Carbonic anhydrase 9) [µM] | Ki (Carbonic anhydrase 12) [µM] | IC50 (A549) [µM] | IC50 (Hep 3B2) [µM] | IC50 (L929) [µM]
1 | CCCCCCCO/N=C(/C)c1nnn(-c2ccc(S(N)(=O)=O)cc2)c1C | 0.196 | 0.117 |  |  | 
2 | O=c1[nH]cc(F)c(=O)[nH]1 [FLUOROURACIL] |  |  | 100 | 60.6 | 14

Source: ChEMBL document CHEMBL6134774, “Novel benzenesulfonamides containing a dual triazole moiety with selective carbonic anhydrase inhibition and anticancer activity” (RSC Med Chem, 2025)
